The record followed here is ChEMBL document CHEMBL1152695, “Development of 3-substituted-1H-indole derivatives as NR2B/NMDA receptor antagonists” (Bioorg Med Chem, 2009).

Test [1] relates to Mus musculus. The test is described as follows: Anticonvulsant activity in ip dosed DBA/2 mouse assessed as inhibition of auditory stimulation-induced clonic seizures administered 30 mins before auditory stimulation. It is filed as functional. The conditions noted are these: DBA/2, ip. The procedure, abridged: (§1)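 DBA/2 mice (8–12 g, 22–25 days old), either sex, groups of 10. Given ip in 50% DMSO/50% saline at 0.1 mL/10 g, 30 min before testing. After 60 s habituation under a dome, sound (12–16 kHz, 109 dB) applied for 60 s or until tonic extension. Latency and incidence of each seizure phase scored.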

Test [2] concerns Mus musculus. As to the kind of experiment: Anticonvulsant activity in ip dosed DBA/2 mouse assessed as inhibition of auditory stimulation-induced tonic seizures administered 30 mins before auditory stimulation. It is filed as functional. The note with it: DBA/2, ip. The method in brief: as §1
Test [3] addresses Glutamate receptor ionotropic, NMDA 2B (Rattus norvegicus, UniProt Q00960). The test is described as follows: Displacement of [3H]ifenprodil from NMDA NR2B receptor in Wistar rat cerebral cortex membrane. It is filed as tissue-based.
The target in test [4] is Glutamate receptor ionotropic, NMDA 2B (Rattus norvegicus) (UniProt Q00960). The test is described as follows: Displacement of [3H]ifenprodil from NMDA NR2B receptor in Wistar rat cerebral cortex membrane at 10 uM. The test is classed as tissue-based.
Glutamate receptor ionotropic, NMDA 2B (Rattus norvegicus), sequence (Q00960 27-1482 limits assumed): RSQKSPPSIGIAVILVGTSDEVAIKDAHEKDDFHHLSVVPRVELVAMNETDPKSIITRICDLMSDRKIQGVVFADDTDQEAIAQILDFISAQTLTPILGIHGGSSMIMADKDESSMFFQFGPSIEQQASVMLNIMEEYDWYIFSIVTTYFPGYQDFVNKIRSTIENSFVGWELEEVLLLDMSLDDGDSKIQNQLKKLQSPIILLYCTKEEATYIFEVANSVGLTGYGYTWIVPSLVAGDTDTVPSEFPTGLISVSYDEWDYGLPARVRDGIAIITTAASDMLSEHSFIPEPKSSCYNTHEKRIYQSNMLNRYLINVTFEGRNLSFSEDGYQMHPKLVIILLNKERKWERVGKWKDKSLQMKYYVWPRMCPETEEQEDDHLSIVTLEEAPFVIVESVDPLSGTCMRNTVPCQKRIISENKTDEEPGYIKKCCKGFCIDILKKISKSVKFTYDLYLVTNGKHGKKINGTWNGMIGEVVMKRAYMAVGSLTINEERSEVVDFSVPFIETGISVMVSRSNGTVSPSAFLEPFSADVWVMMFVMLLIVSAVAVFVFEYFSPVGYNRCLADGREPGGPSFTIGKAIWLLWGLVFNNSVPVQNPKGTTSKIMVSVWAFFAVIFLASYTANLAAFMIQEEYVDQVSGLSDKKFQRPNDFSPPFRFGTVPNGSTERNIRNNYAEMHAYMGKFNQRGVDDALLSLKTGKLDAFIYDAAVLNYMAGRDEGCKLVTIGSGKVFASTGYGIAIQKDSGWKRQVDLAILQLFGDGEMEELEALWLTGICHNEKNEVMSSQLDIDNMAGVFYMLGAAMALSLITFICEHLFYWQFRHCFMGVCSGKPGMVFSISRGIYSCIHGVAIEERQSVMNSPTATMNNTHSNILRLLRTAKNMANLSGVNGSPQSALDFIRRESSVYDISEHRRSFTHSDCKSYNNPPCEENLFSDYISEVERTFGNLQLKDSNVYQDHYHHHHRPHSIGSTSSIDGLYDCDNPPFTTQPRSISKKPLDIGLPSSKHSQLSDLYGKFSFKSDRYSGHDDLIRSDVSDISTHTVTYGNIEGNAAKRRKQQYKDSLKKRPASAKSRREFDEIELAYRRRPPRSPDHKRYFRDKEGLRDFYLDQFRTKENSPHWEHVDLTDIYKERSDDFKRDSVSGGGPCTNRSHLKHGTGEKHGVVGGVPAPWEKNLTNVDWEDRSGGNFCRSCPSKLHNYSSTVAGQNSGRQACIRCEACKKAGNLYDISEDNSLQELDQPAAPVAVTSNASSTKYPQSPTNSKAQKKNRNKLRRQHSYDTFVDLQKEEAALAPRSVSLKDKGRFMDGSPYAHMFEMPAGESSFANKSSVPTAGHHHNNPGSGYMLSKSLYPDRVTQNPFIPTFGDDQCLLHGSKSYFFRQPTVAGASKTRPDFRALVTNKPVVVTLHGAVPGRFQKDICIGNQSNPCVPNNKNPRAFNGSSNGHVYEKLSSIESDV
The target is the same in test [5]. As to the kind of experiment: Antagonist activity at NMDA NR2B receptor in Wistar rat CA1 pyramidal neurons assessed as reduction of NMDA-induced inward currents at 100 uM at holding potential of -60 mV by patch-clamp technique. The test is classed as functional, cell-based. Set-up: scale not given: the % may be the effect or the level left. The conditions noted are these: Pyramidal neuron. The procedure, abridged:
(§2)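 Rat hippocampal slices; whole-cell currents recorded from single CA1 pyramidal neurons held at -60 mV. Inward current evoked by NMDA (50 µM, 5 s) plus glycine (0.5 µM). Compound bath-perfused at 1, 10 or 100 µM for 5 min. Amplitude taken as peak minus baseline, from at least three consecutive responses in control and in compound. Sets compared by unpaired t-test; percent reduction reported as mean ± SEM.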

Test [6] has the same target. As to the kind of experiment: Antagonist activity at NMDA NR2B receptor in Wistar rat CA1 pyramidal neurons assessed as reduction of NMDA-induced inward currents at 10 uM at holding potential of -60 mV by patch-clamp technique. The note with it: Pyramidal neuron. It is filed as functional, cell-based. Also on record: scale not given: the % may be the effect or the level left. The procedure, abridged:
as §2

Test [7] shares this target. The test is described as follows: Antagonist activity at NMDA NR2B receptor in Wistar rat CA1 pyramidal neurons assessed as reduction of NMDA-induced inward currents at 1 uM at holding potential of -60 mV by patch-clamp technique. It is filed as functional, cell-based. Set-up: scale not given: the % may be the effect or the level left. The conditions noted are these: Pyramidal neuron. The procedure, abridged:
as §2

For test [8] the target is unchanged. As to the kind of experiment: Antagonist activity at NMDA NR2B receptor in Wistar rat CA1 pyramidal neurons assessed as inhibition of NMDA-induced inward currents at holding potential of -60 mV by patch-clamp technique. The test is classed as functional, cell-based. The conditions noted are these: Pyramidal neuron. The method in brief: as §2

SMILES strings stand for the structures. A value given as a limit tells only on which side of the number the result lay.

Glutamate receptor ionotropic, NMDA 2B, sequence (Q00960 whole entry): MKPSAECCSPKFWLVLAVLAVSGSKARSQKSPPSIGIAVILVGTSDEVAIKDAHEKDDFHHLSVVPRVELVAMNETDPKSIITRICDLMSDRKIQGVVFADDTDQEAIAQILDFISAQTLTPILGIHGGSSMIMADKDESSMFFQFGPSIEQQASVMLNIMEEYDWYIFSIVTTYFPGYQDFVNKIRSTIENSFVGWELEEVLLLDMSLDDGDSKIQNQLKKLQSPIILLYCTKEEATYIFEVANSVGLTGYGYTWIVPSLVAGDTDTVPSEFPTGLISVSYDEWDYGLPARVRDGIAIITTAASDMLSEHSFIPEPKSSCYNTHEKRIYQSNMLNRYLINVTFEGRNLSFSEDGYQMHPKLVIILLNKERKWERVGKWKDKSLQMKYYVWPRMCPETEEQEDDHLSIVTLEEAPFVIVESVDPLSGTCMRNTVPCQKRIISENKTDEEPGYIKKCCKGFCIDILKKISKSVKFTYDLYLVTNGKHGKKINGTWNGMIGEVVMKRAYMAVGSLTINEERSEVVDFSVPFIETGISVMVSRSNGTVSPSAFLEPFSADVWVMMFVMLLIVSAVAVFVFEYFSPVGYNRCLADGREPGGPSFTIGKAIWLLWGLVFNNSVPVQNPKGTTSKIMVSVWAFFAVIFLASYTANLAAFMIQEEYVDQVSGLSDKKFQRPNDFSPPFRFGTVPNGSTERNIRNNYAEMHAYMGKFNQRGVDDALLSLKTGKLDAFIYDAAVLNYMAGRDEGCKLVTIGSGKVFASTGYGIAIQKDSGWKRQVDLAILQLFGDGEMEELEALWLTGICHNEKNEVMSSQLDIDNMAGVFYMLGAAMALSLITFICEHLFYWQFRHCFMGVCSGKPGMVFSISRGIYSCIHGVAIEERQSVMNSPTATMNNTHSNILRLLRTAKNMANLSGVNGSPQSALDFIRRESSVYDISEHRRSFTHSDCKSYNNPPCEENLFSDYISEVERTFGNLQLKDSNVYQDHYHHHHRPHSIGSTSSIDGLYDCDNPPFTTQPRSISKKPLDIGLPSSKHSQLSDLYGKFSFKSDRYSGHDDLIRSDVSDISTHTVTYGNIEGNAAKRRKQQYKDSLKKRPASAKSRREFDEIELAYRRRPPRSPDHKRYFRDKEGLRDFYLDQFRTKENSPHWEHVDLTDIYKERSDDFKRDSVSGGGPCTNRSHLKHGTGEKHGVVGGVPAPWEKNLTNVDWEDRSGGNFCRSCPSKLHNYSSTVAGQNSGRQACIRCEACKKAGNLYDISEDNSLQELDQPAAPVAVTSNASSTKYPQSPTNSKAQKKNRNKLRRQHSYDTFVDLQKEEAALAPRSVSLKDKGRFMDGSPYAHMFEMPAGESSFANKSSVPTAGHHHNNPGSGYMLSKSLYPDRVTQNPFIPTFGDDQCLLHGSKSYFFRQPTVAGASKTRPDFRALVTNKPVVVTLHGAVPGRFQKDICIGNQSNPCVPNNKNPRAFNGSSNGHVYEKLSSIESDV

For the molecule `O=C(Cc1c[nH]c2ccc(Br)cc12)N1CCC(Cc2ccccc2)CC1`, the ED50 in the test on Mus musculus [1] was 27.3 µmol/kg; with Mus musculus [2], 5.42 µmol/kg.

Consider `COc1ccc2[nH]cc(C(=O)CN3CCC(Cc4ccccc4)CC3)c2c1`, for which the ED50 in the test with Mus musculus [1] was determined as 59.9 µmol/kg; in the test with Mus musculus [2], 36.5 µmol/kg.

Consider `O=C(CCc1c[nH]c2ccccc12)N1CCC(Cc2ccccc2)CC1`, for which the ED50 in the test with Mus musculus [1] is > 100 µmol/kg; with Mus musculus [2], 57.6 µmol/kg.

As to `COc1ccc2[nH]cc(C(=O)C(=O)N3CCC(Cc4ccccc4)CC3)c2c1`, the ED50 was > 100 µmol/kg in the test on Mus musculus [1] and 78.8 µmol/kg in the test with Mus musculus [2].

In turn, `O=C(C(=O)N1CCC(Cc2ccccc2)CC1)c1c[nH]c2ccc(O)cc12` came in with an IC50 in test [3] of 2660 nM. The same molecule came in with an Activity in test [4] of 77%. The ED50 with Mus musculus [1] and with Mus musculus [2] was > 100 µmol/kg in each case.

As to `COc1ccc2[nH]cc(CC(=O)N3CCC(Cc4ccccc4)CC3)c2c1`, the ED50 in the test with Mus musculus [1] was 89 µmol/kg; in the test with Mus musculus [2], 34.4 µmol/kg.

With `C[C@@H](CN1CCC(Cc2ccccc2)CC1)[C@@H](O)c1ccc(O)cc1`, the ED50 with Mus musculus [1] was determined as 40 µmol/kg; with Mus musculus [2], 10.6 µmol/kg.

In test [4], `O=C(C(=O)N1CCC(Cc2ccccc2)CC1)c1c[nH]c2ccccc12` registered an Activity of 36%. In addition, the ED50 amounted to 22.4 µmol/kg in the test with Mus musculus [1] and 0.95 µmol/kg in the test with Mus musculus [2].

For `O=C(CN1CCN(Cc2ccccc2)CC1)c1c[nH]c2ccccc12`, the ED50 with Mus musculus [1] and with Mus musculus [2] was > 100 µmol/kg throughout.

As for `O=C(C(=O)N1CCC(Cc2ccccc2)CC1)c1c[nH]c2ccc(Br)cc12`, the ED50 was > 100 µmol/kg with Mus musculus [1] and 47.9 µmol/kg with Mus musculus [2].

Take `O=C(Cc1c[nH]c2ccc(O)cc12)N1CCC(Cc2ccccc2)CC1`: the ED50 with Mus musculus [1] is 45.6 µmol/kg; in the test with Mus musculus [2], 13.9 µmol/kg.

For `O=C(Cc1c[nH]c2ccccc12)N1CCC(Cc2ccccc2)CC1`, the figures for the ED50 with Mus musculus [1] and in the test with Mus musculus [2] were 70.3 µmol/kg and 39.2 µmol/kg, respectively.

Consider `O=C(CN1CCC(Cc2ccccc2)CC1)c1c[nH]c2ncccc12`, for which the results for the ED50 in the test with Mus musculus [1] and in the test with Mus musculus [2] were 88.5 µmol/kg and 32.5 µmol/kg, respectively.

With `O=C(CN1CCC(Cc2ccccc2)CC1)c1c[nH]c2ccc(Br)cc12`, the 50% effective dose (ED50) worked out at 84.9 µmol/kg in the test with Mus musculus [1] and 49.7 µmol/kg with Mus musculus [2].

Turning to `O=C(CN1CCC(Cc2ccccc2)CC1)c1c[nH]c2ccc(O)cc12`, the Activity in test [5] is 75%; in test [6] it was 52%; in test [7] it was 23%; in test [8] it was “Dose-dependent effect”; in test [4], 92%. Further, in test [3], the IC50 was found to be 25 nM. Moreover, the Ki in test [3] was 23 nM. Besides, the ED50 in the test on Mus musculus [1] was 11.5 µmol/kg; with Mus musculus [2], 6.48 µmol/kg.

For `O=C(CN1CCC(Cc2ccccc2)CC1)c1c[nH]c2ccccc12`, the IC50 in test [3] was determined as 769 nM. Further, the Activity in test [4] was determined as 89%. The ED50 was 22.4 µmol/kg in the test on Mus musculus [1] and 8.71 µmol/kg in the test with Mus musculus [2].
